51 compounds from ChEMBL document CHEMBL1123544, “Syntheses of 5,6,7- and 5,7,8-trioxygenated 3',4'-dihydroxyflavones having alkoxy groups and their inhibitory activities against arachidonate 5-lipoxygenase” (J Med Chem, 1986) can be followed below.

The target of this assay is T1, Polyunsaturated fatty acid 5-lipoxygenase (Rattus norvegicus, UniProt P12527).
T1 sequence (P12527 whole entry): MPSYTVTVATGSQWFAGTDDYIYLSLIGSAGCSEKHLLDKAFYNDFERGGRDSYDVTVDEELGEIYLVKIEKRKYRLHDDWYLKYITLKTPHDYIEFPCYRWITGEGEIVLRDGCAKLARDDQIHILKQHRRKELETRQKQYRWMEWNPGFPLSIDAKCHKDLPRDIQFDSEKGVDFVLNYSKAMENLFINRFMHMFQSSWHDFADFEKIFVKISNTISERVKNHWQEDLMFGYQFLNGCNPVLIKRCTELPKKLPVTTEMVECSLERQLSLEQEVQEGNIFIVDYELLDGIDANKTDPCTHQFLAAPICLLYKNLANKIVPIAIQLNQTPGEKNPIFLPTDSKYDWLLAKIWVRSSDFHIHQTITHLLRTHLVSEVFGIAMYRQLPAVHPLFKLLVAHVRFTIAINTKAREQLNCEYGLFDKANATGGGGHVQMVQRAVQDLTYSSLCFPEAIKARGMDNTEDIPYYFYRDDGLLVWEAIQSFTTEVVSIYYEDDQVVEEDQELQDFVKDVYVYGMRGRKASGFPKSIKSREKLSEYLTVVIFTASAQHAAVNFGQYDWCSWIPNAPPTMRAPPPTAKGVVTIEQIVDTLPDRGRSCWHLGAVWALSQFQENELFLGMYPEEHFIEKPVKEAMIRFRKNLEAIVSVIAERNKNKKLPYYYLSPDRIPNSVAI
Put plainly: Ability to inhibit 5-lipoxygenase in rat basophilic leukemia cells. Type of assay: cell-based, RBL-1. In a few lines:
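Enzyme: RBL cell sonicate high-speed supernatant, 25–50% ammonium sulfate cut, desalted on Sephadex G-25 (68 μg protein). Compound in ethanol preincubated 5 min with enzyme. Reaction started with 25 μM [1-14C]arachidonic acid, 30 °C for 5 min in 50 mM potassium phosphate pH 7.4 with 2 mM ATP and 2 mM CaCl2. Radio-TLC of 5-HPETE; IC50 from concentration series.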

pIC50: −log10 of the molar value.

The term pIC50 denotes the IC50 on a negative log10 scale, so that one unit is a factor of ten. Low values mean a high IC50, high ones a low IC50.

Turning to `CCCCCCCCCCOc1c(OC)c(OC)cc2oc(-c3ccc(O)c(O)c3)cc(=O)c12`, the negative logarithm of the IC50 (pIC50) was 7.74.

In turn, `CCCCOc1c(OC)cc2oc(-c3ccc(O)c(O)c3)cc(=O)c2c1OC` gave a pIC50 of 7.28. Against the preceding compound, the pIC50 is 0.46 log units lower.

The compound `CCCCCCCCCCCCOc1cc(OC)c2c(=O)cc(-c3ccc(O)c(O)c3)oc2c1OC` showed a pIC50 of 7.48.

Take `CCCCCCCCCCCCOc1cc2oc(-c3ccc(O)c(O)c3)cc(=O)c2c(O)c1OC`: the pIC50 was 6.85. Compared with the last compound, the pIC50 is 0.63 log units lower.

In turn, `CCCCCCCCCCOc1c(OC)cc2oc(-c3ccc(O)c(O)c3)cc(=O)c2c1OC` showed a negative-log IC50 (pIC50) of 7.77.

The compound `CCCCCCCCOc1c(OC)cc2oc(-c3ccc(OC(C)=O)c(OC(C)=O)c3)cc(=O)c2c1OC` had a pIC50 of 7.38.

`COc1cc2oc(-c3ccc(O)c(O)c3)cc(=O)c2c(OCCC(C)C)c1OC`: the negative logarithm of the IC50 (pIC50) was 7.80.

`CCCCOc1c(OC)cc2oc(-c3ccc(OC(C)=O)c(OC(C)=O)c3)cc(=O)c2c1OC` gave a pIC50 of 7.00.

The compound `CCCCCCCCCCOc1c(OC)cc2oc(-c3ccc(OC(C)=O)c(OC(C)=O)c3)cc(=O)c2c1OC` gave a pIC50 of 7.52.

Take `CCCCCCCCCCCCCCOc1c(OC)cc2oc(-c3ccc(O)c(O)c3)cc(=O)c2c1O`: the pIC50 was 5.00. This pIC50 is 2.52 log units lower than that of the compound before.

`CCCCCCCCCCCCCCCCCCOc1c(OC)cc2oc(-c3ccc(O)c(O)c3)cc(=O)c2c1O` had a pIC50 of 5.00.

In turn, `CCCCCCCCCCCCCCCCOc1c(OC)c(OC)cc2oc(-c3ccc(O)c(O)c3)cc(=O)c12` showed a pIC50 of 6.85.

The compound `CCCCCCCCCCCCCCOc1c(OC)cc2oc(-c3ccc(O)c(O)c3)cc(=O)c2c1OC` had a pIC50 of 7.15. This pIC50 is 0.30 log units higher than that of the compound before.

`CCCCCCCCCCCCOc1cc2oc(-c3ccc(O)c(O)c3)cc(=O)c2c(OC)c1OC` showed a pIC50 of 7.00.

`CCCCCCCCCCCCOc1c(OC)cc2oc(-c3ccc(O)c(O)c3)cc(=O)c2c1O`: the pIC50 was 7.59.

Consider `COc1cc2oc(-c3ccc(O)c(O)c3)cc(=O)c2c(OC)c1OCCC(C)C`, for which the pIC50 is 7.59.

In turn, `CCCCCCOc1c(OC)cc2oc(-c3ccc(OC(C)=O)c(OC(C)=O)c3)cc(=O)c2c1OC` showed a pIC50 of 7.30. Compared with the last compound, the pIC50 is 0.29 log units lower.

`CCCCCCCCOc1c(OC)c(OC)cc2oc(-c3ccc(O)c(O)c3)cc(=O)c12`: the pIC50 is 7.72.

The compound `CCCCCCOc1c(OC)c(OC)cc2oc(-c3ccc(O)c(O)c3)cc(=O)c12` had a pIC50 of 7.82.

`CCCCCCCCCCCCOc1cc(OC)c(OC)c2oc(-c3ccc(O)c(O)c3)cc(=O)c12` showed a pIC50 of 7.66.

As to `CCCCCCCCCCCCCCCCCCOc1c(OC)c(OC)cc2oc(-c3ccc(O)c(O)c3)cc(=O)c12`, the pIC50 is 5.05.

In the case of `COc1cc2oc(-c3ccc(OC(C)=O)c(OC(C)=O)c3)cc(=O)c2c(OC)c1OC`, the pIC50 is 6.00.

For `CCCCCCCCCCCCOc1c(OC)cc(OC)c2c(=O)cc(-c3ccc(O)c(O)c3)oc12`, the negative logarithm of the IC50 (pIC50) was 6.96.

In the case of `COc1cc(OC)c2c(=O)cc(-c3ccc(O)c(O)c3)oc2c1OC`, the pIC50 was 6.37.

As to `CCCCCCOc1c(OC)cc2oc(-c3ccc(O)c(O)c3)cc(=O)c2c1O`, the pIC50 was 7.70.

As to `CCCCOc1c(OC)cc2oc(-c3ccc(O)c(O)c3)cc(=O)c2c1O`, the pIC50 is 7.82.

For the compound `CCCCCCCCCCOc1c(OC)cc2oc(-c3ccc(O)c(O)c3)cc(=O)c2c1O`, the pIC50 was 7.96. The pIC50 values of the last two compounds are within 0.2 log units of each other.

For the compound `COc1cc2oc(-c3ccc(O)c(O)c3)cc(=O)c2c(O)c1OCCC(C)C`, the pIC50 is 8.05.

In the case of `CCCCCCCCCCCCOc1c(OC)cc2oc(-c3ccc(OC(C)=O)c(OC(C)=O)c3)cc(=O)c2c1OC`, the pIC50 was 7.12.

For the compound `CCCCCCCCCCCCCCOc1c(OC)c(OC)cc2oc(-c3ccc(O)c(O)c3)cc(=O)c12`, the pIC50 is 7.55.

For the compound `CCCCCOc1c(OC)cc2oc(-c3ccc(O)c(O)c3)cc(=O)c2c1O`, the pIC50 was 7.66.

Turning to `COc1cc2oc(-c3ccc(O)c(O)c3)cc(=O)c2c(OC)c1OC`, the pIC50 was 6.62.

Consider `CCCCCCCCCCCCCCCCCCOc1c(OC)cc2oc(-c3ccc(O)c(O)c3)cc(=O)c2c1OC`, for which the pIC50 is 5.00.

Compound `CCCCCOc1c(OC)c(OC)cc2oc(-c3ccc(O)c(O)c3)cc(=O)c12` gave a pIC50 of 7.49.

With `CCCCCCCCOc1c(OC)cc2oc(-c3ccc(O)c(O)c3)cc(=O)c2c1O`, the pIC50 was 7.96.

`CCCCCCCCCCCCOc1c(OC)cc(O)c2c(=O)cc(-c3ccc(O)c(O)c3)oc12` gave a pIC50 of 6.96.

`CCCCOc1c(OC)c(OC)cc2oc(-c3ccc(O)c(O)c3)cc(=O)c12`: the pIC50 was 7.35.

Regarding `CCCCCOc1c(OC)cc2oc(-c3ccc(O)c(O)c3)cc(=O)c2c1OC`, the pIC50 is 7.46.

`CCCCCCCCCCCCCCCCCCOc1c(OC)cc2oc(-c3ccc(OC(C)=O)c(OC(C)=O)c3)cc(=O)c2c1OC`: the negative logarithm of the IC50 (pIC50) was 5.00.

With `CCCCCCOc1c(OC)cc2oc(-c3ccc(O)c(O)c3)cc(=O)c2c1OC`, the pIC50 is 7.85.

Take `CCCCCCCCCCCCCCCCOc1c(OC)cc2oc(-c3ccc(O)c(O)c3)cc(=O)c2c1OC`: the negative-log IC50 (pIC50) was 5.82. This pIC50 is 2.03 log units lower than that of the compound before.

Take `CCCCCCCCCCCCOc1c(OC)c(OC)cc2oc(-c3ccc(O)c(O)c3)cc(=O)c12`: the pIC50 is 7.74.

`CCCCCOc1c(OC)cc2oc(-c3ccc(OC(C)=O)c(OC(C)=O)c3)cc(=O)c2c1OC` had a pIC50 of 7.55.

On to `CCCCCCCCCCCCCCCCOc1c(OC)cc2oc(-c3ccc(O)c(O)c3)cc(=O)c2c1O`, for which the pIC50 is 5.00.

In turn, `CCCCCCCCCCCCOc1c(OC)cc2oc(-c3ccc(O)c(O)c3)cc(=O)c2c1OC` gave a pIC50 of 7.52. Compared with the last compound, the pIC50 is 2.52 log units higher.

In turn, `CCCCCCCCCCCCCCOc1c(OC)cc2oc(-c3ccc(OC(C)=O)c(OC(C)=O)c3)cc(=O)c2c1OC` showed a pIC50 of 5.00.

For `CCCCCCCCCCCCCCCCOc1c(OC)cc2oc(-c3ccc(OC(C)=O)c(OC(C)=O)c3)cc(=O)c2c1OC`, the pIC50 is 5.00.

With `CCCCCCCCCCCCOc1cc(O)c2c(=O)cc(-c3ccc(O)c(O)c3)oc2c1OC`, the pIC50 is 6.74. This pIC50 lies 1.74 log units higher than the previous one.

In turn, `COc1cc(O)c2c(=O)cc(-c3ccc(O)c(O)c3)oc2c1OC` had a negative logarithm of the IC50 (pIC50) of 6.96.

On to `CCCCCCCCOc1c(OC)cc2oc(-c3ccc(O)c(O)c3)cc(=O)c2c1OC`, for which the pIC50 was 7.66. This pIC50 is 0.70 log units higher than that of the compound before.

For `COc1cc2oc(-c3ccc(O)c(O)c3)cc(=O)c2c(O)c1OC` [CIRSILIOL], the pIC50 was 7.02.
